ChEMBL document CHEMBL3745678, “Novel β-Carboline/Hydroxamic Acid Hybrids Targeting Both Histone Deacetylase and DNA Display High Anticancer Activity via Regulation of the p53 Signaling Pathway” (J Med Chem, 2015)
The source made the active and inactive calls. No cut-off for these calls is given here.

Key:
LoVo [1] = test: Antiproliferative activity against human LoVo cells at 25 uM after 48 hrs by MTT assay; assay type: functional, cell-based
How it was run: (§1)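 Single-point screen at 25 µM in HCT116, SW620 and LOVO cells. Cells seeded at 10^4 cells/ml in DMEM + 10% FBS and left to adhere overnight at 37 °C, 5% CO2. MTT read 48 h after dosing with 0.1% DMSO as the negative control. Inhibition % = (1 − OD treated/OD control) × 100; mean ± SD of three measurements.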

HCT-116 [2] = test: Antiproliferative activity against human HCT116 cells at 25 uM after 48 hrs by MTT assay; assay type: functional, cell-based; how it was run: as §1
Histone deacetylase = test: Inhibition of HDAC in human HeLa cell nuclear extract using Boc-Lys (Ac)-AMC as substrate after 60 mins by fluorometric analysis; assay type: cell-based
SW-620 = test: Antiproliferative activity against human SW620 cells at 25 uM after 48 hrs by MTT assay; assay type: functional, cell-based; how it was run: as §1
SW480 = test: Antiproliferative activity against human SW480 cells assessed as cell viability after 48 hrs by MTT assay; assay type: functional, cell-based; details: SW480, 48 h
HCT-116 [3] = test: Potency index, ratio of SAHA IC50 to compound IC50 for human HCT116 cells; assay type: functional
How it was run: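 HCT116 cells seeded at 10^4 cells/ml and adhered overnight, then treated 48 h over a concentration series with 0.1% DMSO as control. MTT readout; IC50 derived from inhibition % = (1 − OD treated/OD control) × 100, three independent measurements. Index = SAHA IC50 ÷ compound IC50.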

[4] = Antiproliferative activity against human SW620 cells assessed as cell viability after 48 hrs by MTT assay; assay type: functional, cell-based; details: SW-620, 48 h
[5] = Antiproliferative activity against human HCT116 cells assessed as cell viability after 48 hrs by MTT assay; assay type: functional, cell-based, HCT-116; details: Homo sapiens, HCT-116, 48 h
[6] = biological target: T1, Protein deacetylase HDAC6 (Homo sapiens, UniProt Q9UBN7); test: Inhibition of recombinant human HDAC6 using Boc-Lys (Ac)-AMC as substrate after 60 mins by fluorometric analysis
T1 sequence (Q9UBN7 whole entry): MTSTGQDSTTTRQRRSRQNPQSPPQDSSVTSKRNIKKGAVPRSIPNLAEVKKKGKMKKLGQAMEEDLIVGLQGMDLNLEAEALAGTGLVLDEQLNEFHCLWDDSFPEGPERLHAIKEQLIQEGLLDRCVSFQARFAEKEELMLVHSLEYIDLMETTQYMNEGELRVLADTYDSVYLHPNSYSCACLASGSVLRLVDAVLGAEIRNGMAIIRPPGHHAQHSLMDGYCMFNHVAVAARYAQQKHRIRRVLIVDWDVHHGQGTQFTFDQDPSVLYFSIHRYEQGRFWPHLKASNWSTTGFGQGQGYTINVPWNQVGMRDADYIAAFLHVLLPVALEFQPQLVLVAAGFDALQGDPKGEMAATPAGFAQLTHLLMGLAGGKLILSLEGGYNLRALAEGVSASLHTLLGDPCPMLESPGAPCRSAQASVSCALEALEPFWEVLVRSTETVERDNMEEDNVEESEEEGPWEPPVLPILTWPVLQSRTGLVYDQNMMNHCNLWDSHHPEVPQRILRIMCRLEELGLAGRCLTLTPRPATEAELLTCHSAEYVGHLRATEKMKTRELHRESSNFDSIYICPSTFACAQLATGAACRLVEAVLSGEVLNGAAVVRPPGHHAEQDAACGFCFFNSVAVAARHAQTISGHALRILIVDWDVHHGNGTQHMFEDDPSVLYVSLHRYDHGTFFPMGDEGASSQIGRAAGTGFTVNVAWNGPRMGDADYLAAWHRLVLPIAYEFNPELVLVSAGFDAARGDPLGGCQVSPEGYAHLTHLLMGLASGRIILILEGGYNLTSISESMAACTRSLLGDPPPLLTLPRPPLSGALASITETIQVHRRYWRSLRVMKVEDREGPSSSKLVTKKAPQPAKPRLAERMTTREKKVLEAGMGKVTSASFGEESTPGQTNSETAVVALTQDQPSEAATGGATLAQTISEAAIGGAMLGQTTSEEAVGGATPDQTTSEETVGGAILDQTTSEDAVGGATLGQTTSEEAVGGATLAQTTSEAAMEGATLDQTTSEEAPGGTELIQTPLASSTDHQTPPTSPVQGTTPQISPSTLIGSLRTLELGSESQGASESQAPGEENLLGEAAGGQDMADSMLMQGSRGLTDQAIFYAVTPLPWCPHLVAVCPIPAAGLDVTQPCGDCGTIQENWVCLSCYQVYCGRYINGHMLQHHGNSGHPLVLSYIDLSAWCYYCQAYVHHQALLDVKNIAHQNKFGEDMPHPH

LoVo [7] = test: Antiproliferative activity against human LoVo cells assessed as cell viability after 48 hrs by MTT assay; assay type: functional, cell-based
Histone deacetylase 1 = Histone deacetylase 1 (Homo sapiens, UniProt Q13547); test: Inhibition of recombinant human HDAC1 using Boc-Lys (Ac)-AMC as substrate after 60 mins by fluorometric analysis
Histone deacetylase 8 = biological target: T2, Histone deacetylase 8 (Homo sapiens, UniProt Q9BY41); test: Inhibition of recombinant human HDAC8 using Boc-Lys (Ac)-AMC as substrate after 60 mins by fluorometric analysis
T2 sequence (Q9BY41 whole entry): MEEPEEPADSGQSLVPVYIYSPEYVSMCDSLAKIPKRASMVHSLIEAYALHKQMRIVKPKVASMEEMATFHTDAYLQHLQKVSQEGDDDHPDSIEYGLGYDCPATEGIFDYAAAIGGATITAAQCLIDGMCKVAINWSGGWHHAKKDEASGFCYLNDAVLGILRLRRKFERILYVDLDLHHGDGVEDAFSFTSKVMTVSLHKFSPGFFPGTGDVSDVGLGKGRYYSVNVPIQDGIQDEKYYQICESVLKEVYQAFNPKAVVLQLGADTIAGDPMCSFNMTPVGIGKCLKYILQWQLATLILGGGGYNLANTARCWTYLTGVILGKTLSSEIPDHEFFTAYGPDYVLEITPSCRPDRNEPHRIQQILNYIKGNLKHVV

Histone deacetylase 1, sequence (Q13547 whole entry): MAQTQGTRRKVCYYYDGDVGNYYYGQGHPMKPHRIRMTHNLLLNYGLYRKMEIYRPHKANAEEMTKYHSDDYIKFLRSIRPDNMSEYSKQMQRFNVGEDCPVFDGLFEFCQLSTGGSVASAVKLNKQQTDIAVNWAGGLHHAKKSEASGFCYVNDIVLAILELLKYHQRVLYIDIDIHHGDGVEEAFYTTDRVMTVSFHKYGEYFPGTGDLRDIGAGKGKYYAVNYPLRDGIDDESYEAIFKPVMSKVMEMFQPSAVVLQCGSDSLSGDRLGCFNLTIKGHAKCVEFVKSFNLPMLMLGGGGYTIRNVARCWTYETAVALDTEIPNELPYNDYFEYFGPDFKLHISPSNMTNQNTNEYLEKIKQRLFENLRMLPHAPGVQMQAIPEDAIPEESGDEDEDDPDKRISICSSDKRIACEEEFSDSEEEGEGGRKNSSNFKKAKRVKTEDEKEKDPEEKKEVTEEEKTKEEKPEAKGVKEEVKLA

Row | IC50 (Histone deacetylase) [µM] | IC50 (SW480) [µM] | IC50 [6] [µM] | IC50 (LoVo [7]) [µM] | IC50 (Histone deacetylase 1) [µM] | IC50 (Histone deacetylase 8) [µM] | Structure (SMILES) | Activity (LoVo [1]) | Activity (HCT-116 [2]) | Activity (SW-620) | Ratio IC50 (HCT-116 [3]) | IC50 [4] [µM] | IC50 [5] [µM]
1 | 3.23 |  |  |  |  |  | O=C(CCNC(=O)c1cc2c(cn1)[nH]c1ccccc12)NO | inactive | inactive | inactive |  |  | 
2 | 0.67 | 4.65 | 0.061 | 3.77 | 0.13 | 0.39 | COc1ccc(-c2nc(C(=O)NCCCC(=O)NO)cc3c2[nH]c2ccccc23)cc1 | Active | Active | Active | 2 | 4.46 | 2.72
3 | 1.17 | 9.83 |  | 7.9 |  |  | COc1ccc(-c2nc(C(=O)NCCCCCC(=O)NO)cc3c2[nH]c2ccccc23)cc1 | Active | Active | Active |  | 8.06 | 7.16
4 | 1.43 |  |  |  |  |  | O=C(CCCCNC(=O)c1cc2c(cn1)[nH]c1ccccc12)NO | inactive | inactive | inactive |  |  | 
5 | 3.02 | 10.5 |  | > 12.5 |  |  | COc1ccc(-c2nc(C(=O)NCC(=O)NO)cc3c2[nH]c2ccccc23)cc1 | Active | Active | Active |  | 6.92 | > 12.5
6 | 0.81 | 4.43 |  | 5.28 |  |  | COc1ccc(-c2nc(C(=O)NCCCCC(=O)NO)cc3c2[nH]c2ccccc23)cc1 | Active | Active | Active |  | 2.53 | 3.35
7 | 1.05 | > 12.5 |  | > 12.5 |  |  | COc1ccc(-c2nc(NC(=O)NCCCCCC(=O)NO)cc3c4ccccc4n(C)c23)cc1 |  |  |  |  | 9.53 | 8.76
8 | 1.56 |  |  |  |  |  | O=C(CCCNC(=O)c1cc2c(cn1)[nH]c1ccccc12)NO | inactive | inactive | inactive |  |  | 
9 | 1.33 | 4.4 |  | 5.66 |  |  | COc1ccc(-c2nc(NC(=O)NCCC(=O)NO)cc3c4ccccc4n(C)c23)cc1 |  |  |  |  | 5.02 | 4.27
10 | 2.24 | 10.1 |  | 9.36 |  |  | COc1ccc(-c2nc(NC(=O)NCC(=O)NO)cc3c2[nH]c2ccccc23)cc1 |  |  |  |  | 7.12 | 8.52
11 | 5.37 |  |  |  |  |  | Cc1nc(C(=O)NCC(=O)NO)cc2c1[nH]c1ccccc12 | inactive | inactive | inactive |  |  | 
12 | 1.26 |  |  |  |  |  | Cc1nc(C(=O)NCCCCC(=O)NO)cc2c1[nH]c1ccccc12 | inactive | inactive | inactive |  |  | 

Continued, molecule first:

Row | Structure (SMILES) | IC50 (Histone deacetylase) [µM] | IC50 (SW480) [µM] | IC50 [6] [µM] | IC50 (LoVo [7]) [µM] | IC50 (Histone deacetylase 1) [µM] | IC50 (Histone deacetylase 8) [µM] | Activity (LoVo [1]) | Activity (HCT-116 [2]) | Activity (SW-620) | Ratio IC50 (HCT-116 [3]) | IC50 [4] [µM] | IC50 [5] [µM]
13 | O=C(CCCCCNC(=O)c1cc2c(cn1)[nH]c1ccccc12)NO | 1.81 |  |  |  |  |  | inactive | inactive | inactive |  |  | 
14 | COc1ccc(-c2nc(C(=O)NCCC(=O)NO)cc3c2[nH]c2ccccc23)cc1 | 1.31 | 11.2 |  | 9.01 |  |  | Active | Active | Active |  | 6.73 | 8.64
15 | Cc1nc(C(=O)NCCCC(=O)NO)cc2c1[nH]c1ccccc12 | 1.21 |  |  |  |  |  | inactive | inactive | inactive |  |  | 
16 | COc1ccc(-c2nc(NC(=O)NCCCCCC(=O)NO)cc3c2[nH]c2ccccc23)cc1 | 0.82 | 5.09 |  | 7.34 |  |  |  |  |  |  | 6.25 | 4.84
17 | Cc1nc(C(=O)NCCCCCC(=O)NO)cc2c1[nH]c1ccccc12 | 1.43 |  |  |  |  |  | inactive | inactive | inactive |  |  | 
18 | O=C(CNC(=O)c1cc2c(cn1)[nH]c1ccccc12)NO | 6.17 |  |  |  |  |  | inactive | inactive | inactive |  |  | 
19 | COc1ccc(-c2nc(NC(=O)NCC(=O)NO)cc3c4ccccc4n(C)c23)cc1 | 3.16 | 9.81 |  | > 12.5 |  |  |  |  |  |  | 8.36 | 9.3
20 | COc1ccc(-c2nc(NC(=O)NCCCCC(=O)NO)cc3c4ccccc4n(C)c23)cc1 | 0.86 | 5.8 |  | 6.24 |  |  |  |  |  |  | 5.09 | 3.87
21 | Cc1nc(C(=O)NCCC(=O)NO)cc2c1[nH]c1ccccc12 | 2.45 |  |  |  |  |  | inactive | inactive | inactive |  |  | 
22 | COc1ccc(-c2nc(NC(=O)NCCCCC(=O)NO)cc3c2[nH]c2ccccc23)cc1 | 0.35 | 1.73 | 0.093 | 2.17 | 0.079 | 0.2 |  |  |  |  | 2.02 | 0.99
23 | COc1ccc(-c2nc(NC(=O)NCCC(=O)NO)cc3c2[nH]c2ccccc23)cc1 | 0.43 | 3.11 | 0.36 | 3.61 | 0.11 | 0.43 |  |  |  |  | 2.69 | 3.08
